Test results from paper PMC6133080 (European Journal of Drug Metabolism and Pharmacokinetics, 2018).
Where two headings read alike, the source gives them in different places.

Assays:
[1] = Rifampicin study: safety and tolerability; assay type: in vivo, human; conditions: for Subjects with any AE (s) / Subjects with chromaturia / Subjects with cough / Subjects with dermatitis contact / Subjects with diarrhea / Subjects with dizziness / Subjects with dysphagia / Subjects with eye pain / Subjects with fatigue / Subjects with feces discolored / Subjects with feeling hot / Subjects with flatulence / Subjects with headache / Subjects with influenza / Subjects with laceration / Subjects with nausea / Subjects with night sweats / Subjects with oropharyngeal pain / Subjects with pollakiuria / Subjects with rhinitis / Subjects with vessel puncture site paresthesia: nintedanib 150 mg single dose, rifampicin 600 mg once daily for 7 days
Outline: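 26 healthy subjects in an open-label, two-period, fixed-sequence design. A single oral nintedanib 150 mg dose was given alone, then again the morning after the last oral rifampicin 600 mg once-daily dose (7 days), with ≥14 days between nintedanib doses. AEs within 72 h of each nintedanib dose were assigned to that period. AEs later than 72 h after nintedanib alone and before rifampicin started were counted as washout. Labs, vital signs, 12-lead ECG and physical exam were also assessed.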

[2] = assay type: in vivo, human
[3] = assay type: in vivo, human; remark: listed apart in the source
Outline: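 Open-label, fixed-sequence, two-period study in 26 healthy subjects. A single oral 150 mg dose was given alone, then the morning after the last of 7 daily oral 600 mg co-drug doses. Doses were ≥14 days apart. Plasma sampled pre-dose to 72 h and assayed by LC-MS/MS. Cmax observed; AUC by linear-up/log-down trapezoidal rule; log values analysed by ANOVA (treatment fixed, subject random), giving geometric mean ratios with 90% CIs.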

[4] = test system: p-glycoprotein (P-gp); conditions: cited from earlier work
[5] = cited from earlier work
[6] = test system: esterases; conditions: in vitro; cited from earlier work
[7] = test system: CYP; conditions: in vitro; cited from earlier work
[8] = Ketoconazole study: safety and tolerability; assay type: in vivo, human; conditions: for Subjects with abdominal pain upper / Subjects with any AE (s) / Subjects with back pain / Subjects with dizziness / Subjects with dry mouth / Subjects with excoriation / Subjects with fatigue / Subjects with headache / Subjects with nasopharyngitis / Subjects with ocular hyperemia / Subjects with puncture site induration / Subjects with puncture site pain: nintedanib 50 mg single dose, ketoconazole 400 mg once daily for 3 days
Outline: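 Healthy subjects in an open-label 2-way crossover with randomized sequences. The pilot period had 8 subjects and the main period 26 further subjects. Nintedanib 50 mg was given alone and after ketoconazole 400 mg once daily for 3 days (1 h after the last dose in the pilot), with ≥14 days between nintedanib doses. AEs from one drug intake to the next, washout included, were assigned to that treatment period (nintedanib, ketoconazole, or both). Labs, vital signs, 12-lead ECG and physical exam were also recorded.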

[9] = single dose of nintedanib alone and with rifampicin
[10] = co-administration with ketoconazole
[11] = test nintedanib 50 mg + ketoconazole 400 mg vs reference nintedanib 50 mg
[12] = co-administration with rifampicin
[13] = test nintedanib 150 mg + rifampicin 600 mg vs reference nintedanib 150 mg
[14] = single dose of nintedanib alone and with ketoconazole

CO[C@H]1/C=C/O[C@@]2(C)Oc3c(C)c(O)c4c(O)c(c(/C=N/N5CCN(C)CC5)c(O)c4c3C2=O)NC(=O)/C(C)=C\C=C\[C@H](C)[C@H](O)[C@@H](C)[C@@H](O)[C@@H](C)[C@H](OC(C)=O)[C@@H]1C [Rifampicin]
Subjects with any AE (s) [1]: 25 (100) n (%) | Subjects with chromaturia [1]: 25 (100) n (%) | Subjects with cough [1]: 1 (4.0) n (%) | Subjects with dermatitis contact [1]: 0 n (%) | Subjects with diarrhea [1]: 1 (4.0) n (%) | Subjects with dizziness [1]: 2 (8.0) n (%) | Subjects with dysphagia [1]: 1 (4.0) n (%) | Subjects with eye pain [1]: 1 (4.0) n (%) | Subjects with fatigue [1]: 2 (8.0) n (%) | Subjects with feces discolored [1]: 3 (12.0) n (%) | Subjects with feeling hot [1]: 1 (4.0) n (%) | Subjects with flatulence [1]: 2 (8.0) n (%) | Subjects with headache [1]: 5 (20.0) n (%) | Subjects with influenza [1]: 0 n (%) | Subjects with laceration [1]: 1 (4.0) n (%) | Subjects with nausea [1]: 1 (4.0) n (%) | Subjects with night sweats [1]: 1 (4.0) n (%) | Subjects with oropharyngeal pain [1]: 0 n (%) | Subjects with pollakiuria [1]: 1 (4.0) n (%) | Subjects with rhinitis [1]: 1 (4.0) n (%) | Subjects with vessel puncture site paresthesia [1]: 0 n (%)

COC(=O)c1ccc2c(c1)NC(=O)/C2=C(\Nc1ccc(N(C)C(=O)CN2CCN(C)CC2)cc1)c1ccccc1 [Nintedanib]
Subjects with any AE (s) [1]: 5 (19.2) n (%) | Subjects with chromaturia [1]: 0 n (%) | Subjects with cough [1]: 0 n (%) | Subjects with dermatitis contact [1]: 0 n (%) | Subjects with diarrhea [1]: 5 (19.2) n (%) | Subjects with dizziness [1]: 0 n (%) | Subjects with dysphagia [1]: 0 n (%) | Subjects with eye pain [1]: 0 n (%) | Subjects with fatigue [1]: 0 n (%) | Subjects with feces discolored [1]: 0 n (%) | Subjects with feeling hot [1]: 0 n (%) | Subjects with flatulence [1]: 0 n (%) | Subjects with headache [1]: 1 (3.8) n (%) | Subjects with influenza [1]: 0 n (%) | Subjects with laceration [1]: 0 n (%) | Subjects with nausea [1]: 0 n (%) | Subjects with night sweats [1]: 0 n (%) | Subjects with oropharyngeal pain [1]: 0 n (%) | Subjects with pollakiuria [1]: 0 n (%) | Subjects with rhinitis [1]: 0 n (%) | Subjects with vessel puncture site paresthesia [1]: 0 n (%) | Serious AEs [1, 9]: No serious AEs | Tolerability [1, 9]: well tolerated | Effect on tmax and t½ of nintedanib ([2]; co-administration of ketoconazole): unaffected | Increase in exposure to nintedanib based on AUC [2, 10]: about 1.6 fold | Increase in exposure to nintedanib based on Cmax [2, 10]: ~1.7 fold | Tmax ([2]; human, plasma, oral): 3 h | half-life ([2]; human, plasma, oral): 15.6 h | AUC(0-inf) ([2]; human, plasma, po, 50 mg): 38.6 ng·h/mL | AUC(0-t) ([2]; human, plasma, po, 50 mg): 35.7 ng·h/mL | Cmax ([2]; human, plasma, po, 50 mg): 4.19 ng/mL | half-life ([2]; human, plasma, po, 50 mg): 18.1 h | Exposure to nintedanib (AUC0–∞, Cmax, AUC0–tz) higher when co-administered with ketoconazole than alone ([2]; nintedanib 50 mg, ketoconazole 400 mg once daily for 3 days): 1.6–1.7 fold | Relative bioavailability, GMR (90% CI) of AUC0–tz [2, 11]: 168.1 (155.3–182.0) % | Relative bioavailability, GMR (90% CI) of AUC0–∞ [2, 11]: 160.5 (148.2–173.7) % | Relative bioavailability, GMR (90% CI) of Cmax [2, 11]: 179.6 (157.6–204.8) % | Effect on tmax and t½ of nintedanib ([3]; co-administration of rifampicin): unaffected | Reduction of exposure to nintedanib based on AUC [3, 12]: about 50% | Reduction of exposure to nintedanib based on Cmax [3, 12]: ~60% | Tmax ([3]; human, plasma, oral): 4 h | half-life ([3]; human, plasma, oral): 23.4 h | AUC(0-inf) ([3]; human, plasma, po, 150 mg): 183 ng·h/mL | AUC(0-t) ([3]; human, plasma, po, 150 mg): 173 ng·h/mL | Cmax ([3]; human, plasma, po, 150 mg): 22.1 ng/mL | half-life ([3]; human, plasma, po, 150 mg): 22.5 h | Relative bioavailability, GMR (90% CI) of AUC0–tz [3, 13]: 50.0 (46.9–53.3) % | Relative bioavailability, GMR (90% CI) of AUC0–∞ [3, 13]: 50.1 (47.2–53.3) % | Relative bioavailability, GMR (90% CI) of Cmax [3, 13]: 59.8 (53.8–66.4) % | Substrate for p-glycoprotein (P-gp) [4]: substrate | Terminal half-life [5]: 10 to 15 h | Volume of distribution ([5]; geometric mean): 1050 L | Percentage absorbed ([5]; nintedanib 100 mg in healthy volunteers, estimated): 23% | Absolute bioavailability ([5]; nintedanib 100 mg in healthy volunteers): approximately 5% | Time to maximum plasma concentration ([5]; oral administration): 2 to 4 h | Time to steady state ([5]; oral dosing): ≤ 7 days | Share of ester cleavage [6]: about 25% | Share of CYP-dependent metabolism [7]: about 5% | Subjects with abdominal pain upper [8]: 0 n (%) | Subjects with any AE (s) [8]: 8 (25.8) n (%) | Subjects with back pain [8]: 0 n (%) | Subjects with dizziness [8]: 1 (3.2) n (%) | Subjects with dry mouth [8]: 0 n (%) | Subjects with excoriation [8]: 0 n (%) | Subjects with fatigue [8]: 1 (3.2) n (%) | Subjects with headache [8]: 5 (16.1) n (%) | Subjects with nasopharyngitis [8]: 2 (6.5) n (%) | Subjects with ocular hyperemia [8]: 1 (3.2) n (%) | Subjects with puncture site induration [8]: 0 n (%) | Subjects with puncture site pain [8]: 0 n (%) | Serious AEs [8, 14]: No serious AEs | Tolerability [8, 14]: well tolerated

CC(=O)N1CCN(c2ccc(OCC3COC(Cn4ccnc4)(c4ccc(Cl)cc4Cl)O3)cc2)CC1 (centres unmarked) [Ketoconazole]
Subjects with abdominal pain upper [8]: 1 (2.9) n (%) | Subjects with any AE (s) [8]: 3 (8.8) n (%) | Subjects with back pain [8]: 0 n (%) | Subjects with dizziness [8]: 0 n (%) | Subjects with dry mouth [8]: 1 (2.9) n (%) | Subjects with excoriation [8]: 0 n (%) | Subjects with fatigue [8]: 0 n (%) | Subjects with headache [8]: 2 (5.9) n (%) | Subjects with nasopharyngitis [8]: 0 n (%) | Subjects with ocular hyperemia [8]: 0 n (%) | Subjects with puncture site induration [8]: 0 n (%) | Subjects with puncture site pain [8]: 0 n (%)
